The source of these data is ChEMBL document CHEMBL1124364, “3-Sulfonyl-1-carba-1-dethiacephems” (1989).

In brackets after ≈: the same amount, converted by molar mass.

What all share (type): functional
In experiment [1] the test system is Morganella morganii. Nature of the experiment: Minimum inhibitory concentration against Proteus morganii (PR 15). A digest of the protocol:
(§1)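 Agar dilution: compounds diluted in 0.1 M phosphate buffer pH 7.0 and incorporated into Mueller-Hinton agar with 1% Bacto-Supplement C at 50 °C. Fresh overnight cultures diluted to about 1×10^4 cells/µL; 1 µL spotted on plates. Incubated overnight at 35 °C in ambient air. MIC taken as the lowest concentration preventing visible growth.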

Experiment [2] has as its system Haemophilus influenzae. Briefly: Minimum inhibitory concentration against Haemophilus influenzae (C.L.). The procedure, abridged: as §1
Experiment [3] has as its system Enterobacter cloacae. Nature of the experiment: Minimum inhibitory concentration against Enterobacter cloacae (265A beta-lactamase containing). The procedure, abridged: as §1
Experiment [4] relates to Salmonella. Nature of the experiment: Minimum inhibitory concentration against Salmonella (X514). A digest of the protocol:
as §1

The test system of experiment [5] is Escherichia coli. Nature of the experiment: Minimum inhibitory concentration against Escherichia coli (TEM beta-lactamase containing). A digest of the protocol:
as §1

For experiment [6], the system named is Klebsiella. Briefly: Minimum inhibitory concentration against Klebsiella (KAE beta-lactamase containing). A digest of the protocol: as §1
For experiment [7], the system named is Streptococcus pneumoniae. Nature of the experiment: Minimum inhibitory concentration against Streptococcus pneumoniae (PARK). A digest of the protocol:
as §1

Experiment [8] relates to Enterobacter cloacae. Nature of the experiment: Minimum inhibitory concentration against Enterobacter cloacae (EB5). A digest of the protocol: as §1
The subject of experiment [9] is Escherichia coli. Briefly: Minimum inhibitory concentration against Escherichia coli (EC14). A digest of the protocol: as §1
Experiment [10] relates to Staphylococcus aureus. Nature of the experiment: Minimum inhibitory concentration against Staphylococcus aureus (X1.1). The procedure, abridged: as §1
Experiment [11] concerns Pseudomonas aeruginosa. Nature of the experiment: Minimum inhibitory concentration against Pseudomonas aeruginosa (X528). A digest of the protocol:
as §1

Experiment [12] relates to Klebsiella. Briefly: Minimum inhibitory concentration against Klebsiella (X26). A digest of the protocol: as §1
For experiment [13], the system named is Providencia rettgeri. Nature of the experiment: Minimum inhibitory concentration against Proteus rettgeri (C24). The procedure, abridged:
as §1

In experiment [14] the test system is Staphylococcus epidermidis. Briefly: Minimum inhibitory concentration against Staphylococcus epidermidis (222). The procedure, abridged: as §1
Experiment [15] deals with Streptococcus pyogenes. Nature of the experiment: Minimum inhibitory concentration against Streptococcus pyogenes (C203). The procedure, abridged: as §1
The mark [16] stands for this setting: Morganella morganii, read-out: MIC.
Setting [17] is: Haemophilus influenzae, read-out: MIC.
Where [18] appears, read: Enterobacter cloacae, read-out: MIC.
Where [19] appears, read: Escherichia coli, read-out: MIC.
The mark [20] stands for this setting: Streptococcus pneumoniae, read-out: MIC.
Setting [21] is: Staphylococcus aureus, read-out: MIC.
[22] abbreviates: Pseudomonas aeruginosa, read-out: MIC.
Setting [23] is: Providencia rettgeri, read-out: MIC.
Setting [24] is: Staphylococcus epidermidis, read-out: MIC.
[25] abbreviates: Streptococcus pyogenes, read-out: MIC.

Regarding `CO/N=C(/C(=O)N[C@@H]1C(=O)N2C(C(=O)O)=C(S(=O)(=O)c3cccs3)CC[C@H]12)c1csc(N)n1`, the MIC in [1] (setting [16]) was 64 µg/mL (≈ 125 µM); in experiment [2] (setting [17]), 1 µg/mL (≈ 1.95 µM); in experiment [3] (setting [18]), > 128 µg/mL; in [4] (Salmonella, read-out: MIC) it was 0.5 µg/mL (≈ 0.977 µM); in experiment [5] (setting [19]), 128 µg/mL (≈ 250 µM); in [6] (Klebsiella, read-out: MIC), > 128 µg/mL. The MIC in experiment [7] (setting [20]) was 0.03 µg/mL (≈ 0.0586 µM); in [8] (setting [18]) it was 8 µg/mL (≈ 15.6 µM); in [9] (setting [19]), 2 µg/mL (≈ 3.91 µM); in experiment [10] (setting [21]), 4 µg/mL (≈ 7.82 µM); in experiment [11] (setting [22]), > 128 µg/mL; in [12] (Klebsiella, read-out: MIC), 2 µg/mL (≈ 3.91 µM). Moreover, the MIC in experiment [13] (setting [23]) is 64 µg/mL (≈ 125 µM); in [14] (setting [24]) it was 16 µg/mL (≈ 31.3 µM); in [15] (setting [25]), 0.015 µg/mL (≈ 0.0293 µM).
For the compound `CO/N=C(/C(=O)N[C@@H]1C(=O)N2C(C(=O)O)=C(S(=O)(=O)c3cccnc3)CC[C@H]12)c1csc(N)n1`, the MIC in [1] (setting [16]) was > 128 µg/mL; in [2] (setting [17]), 1 µg/mL (≈ 1.97 µM); in experiment [3] (setting [18]), > 128 µg/mL; in experiment [4] (Salmonella, read-out: MIC), 2 µg/mL (≈ 3.95 µM); in experiment [5] (setting [19]), 4 µg/mL (≈ 7.9 µM); in experiment [6] (Klebsiella, read-out: MIC), > 128 µg/mL. For the same compound, the MIC was 0.125 µg/mL (≈ 0.247 µM) in experiment [7] (setting [20]); 16 µg/mL (≈ 31.6 µM) in experiment [8] (setting [18]); 1 µg/mL (≈ 1.97 µM) in experiment [9] (setting [19]); 16 µg/mL (≈ 31.6 µM) in [10] (setting [21]); > 128 µg/mL in experiment [11] (setting [22]); 2 µg/mL (≈ 3.95 µM) in experiment [12] (Klebsiella, read-out: MIC). The figures for the MIC in experiment [13] (setting [23]), in [14] (setting [24]) and in [15] (setting [25]) were > 128 µg/mL, 32 µg/mL (≈ 63.2 µM) and 0.06 µg/mL (≈ 0.118 µM), respectively.
On to `CO/N=C(/C(=O)N[C@@H]1C(=O)N2C(C(=O)O)=C(S(C)(=O)=O)CC[C@H]12)c1csc(N)n1`, for which the MIC in experiment [1] (setting [16]) was 1 µg/mL (≈ 2.25 µM); in experiment [2] (setting [17]) it was 0.25 µg/mL (≈ 0.564 µM); in experiment [3] (setting [18]), > 128 µg/mL; in experiment [4] (Salmonella, read-out: MIC), 0.125 µg/mL (≈ 0.282 µM); in experiment [5] (setting [19]), 1 µg/mL (≈ 2.25 µM); in [6] (Klebsiella, read-out: MIC) it was 64 µg/mL (≈ 144 µM). Further, the MIC in experiment [7] (setting [20]) was 0.06 µg/mL (≈ 0.135 µM); in [8] (setting [18]), 2 µg/mL (≈ 4.51 µM); in experiment [9] (setting [19]), 0.25 µg/mL (≈ 0.564 µM); in [10] (setting [21]), 16 µg/mL (≈ 36.1 µM); in experiment [11] (setting [22]) it was > 128 µg/mL; in [12] (Klebsiella, read-out: MIC) it was 0.06 µg/mL (≈ 0.135 µM). Besides, the MIC in experiment [13] (setting [23]) is 0.5 µg/mL (≈ 1.13 µM); in [14] (setting [24]), 32 µg/mL (≈ 72.2 µM); in experiment [15] (setting [25]), 0.06 µg/mL (≈ 0.135 µM).
`CS(=O)(=O)C1=C(C(=O)O)N2C(=O)[C@@H](NC(=O)COc3ccccc3)[C@H]2SC1` (stereo in doubt; 7 (1-S)): the MIC in experiment [1] was found to be 128 µg/mL (≈ 310 µM); in [2], 1 µg/mL (≈ 2.42 µM); in experiment [3] it was 128 µg/mL (≈ 310 µM); in experiment [4], 64 µg/mL (≈ 155 µM); in experiment [5], 128 µg/mL (≈ 310 µM); in experiment [6], 128 µg/mL (≈ 310 µM). The MIC was determined as 0.25 µg/mL (≈ 0.606 µM) in experiment [7]; 128 µg/mL (≈ 310 µM) in experiment [8]; 64 µg/mL (≈ 155 µM) in experiment [9]; 0.25 µg/mL (≈ 0.606 µM) in experiment [10]; 128 µg/mL (≈ 310 µM) in [11]; 8 µg/mL (≈ 19.4 µM) in [12]. For the same compound, the figures for the MIC in experiment [13], in experiment [14] and in [15] were 128 µg/mL (≈ 310 µM), 0.25 µg/mL (≈ 0.606 µM) and 0.125 µg/mL (≈ 0.303 µM), respectively.
For `CS(=O)(=O)C1=C(C(=O)O)N2C(=O)[C@@H](NC(=O)COc3ccccc3)[C@H]2CC1` (stereo in doubt; 7), the MIC in [1] (setting [16]) was > 128 µg/mL; in [2], 16 µg/mL (≈ 40.6 µM); in experiment [3] (setting [18]), > 128 µg/mL; in [4] it was 8 µg/mL (≈ 20.3 µM); in experiment [5] (setting [19]), > 128 µg/mL; in experiment [6] (Klebsiella, read-out: MIC), > 128 µg/mL. Further, the MIC in [7] was 0.06 µg/mL (≈ 0.152 µM); in [8] (setting [18]), > 128 µg/mL; in experiment [9] (setting [19]), 4 µg/mL (≈ 10.1 µM); in experiment [10] (setting [21]) it was 0.25 µg/mL (≈ 0.634 µM); in experiment [11] (setting [22]), > 128 µg/mL; in experiment [12] (Klebsiella, read-out: MIC), 8 µg/mL (≈ 20.3 µM). The results for the MIC in experiment [13] (setting [23]), in experiment [14] (setting [24]) and in [15] were > 128 µg/mL, 0.5 µg/mL (≈ 1.27 µM) and 0.015 µg/mL (≈ 0.038 µM), respectively.
Regarding `N[C@@H](C(=O)N[C@@H]1C(=O)N2C(C(=O)O)=C(Cl)CS[C@H]12)c1ccccc1` [CEFACLOR ANHYDROUS], the MIC in [1] (setting [16]) is > 128 µg/mL; in experiment [2] (setting [17]), 2 µg/mL (≈ 5.44 µM); in [3] (setting [18]), > 128 µg/mL; in experiment [4] (Salmonella, read-out: MIC) it was 2 µg/mL (≈ 5.44 µM); in experiment [5] (setting [19]), 1 µg/mL (≈ 2.72 µM); in experiment [6] (Klebsiella, read-out: MIC), > 128 µg/mL. In addition, the MIC in [7] (setting [20]) is 1 µg/mL (≈ 2.72 µM); in experiment [8] (setting [18]), 16 µg/mL (≈ 43.5 µM); in experiment [9] (setting [19]), 0.5 µg/mL (≈ 1.36 µM); in experiment [10] (setting [21]) it was 2 µg/mL (≈ 5.44 µM); in experiment [11] (setting [22]), > 128 µg/mL; in experiment [12] (Klebsiella, read-out: MIC), 0.25 µg/mL (≈ 0.68 µM). Also, the figures for the MIC in experiment [13] (setting [23]), in experiment [14] (setting [24]) and in experiment [15] (setting [25]) were 64 µg/mL (≈ 174 µM), 4 µg/mL (≈ 10.9 µM) and 0.25 µg/mL (≈ 0.68 µM), respectively.
Take `CO/N=C(\C(=O)N[C@@H]1C(=O)N2C(C(=O)O)=C(COC(C)=O)CS[C@H]12)c1csc(N)n1` [CEFOTAXIME]: the MIC in [1] (setting [16]) stood at 0.25 µg/mL (≈ 0.549 µM); in experiment [2] (setting [17]), 0.015 µg/mL (≈ 0.0329 µM); in experiment [3] (setting [18]) it was 32 µg/mL (≈ 70.3 µM); in experiment [4] (Salmonella, read-out: MIC), 0.03 µg/mL (≈ 0.0659 µM); in [5] (setting [19]), 0.03 µg/mL (≈ 0.0659 µM); in experiment [6] (Klebsiella, read-out: MIC), 2 µg/mL (≈ 4.39 µM). In addition, the MIC in experiment [7] (setting [20]) turned out to be 0.015 µg/mL (≈ 0.0329 µM); in [8] (setting [18]) it was 0.125 µg/mL (≈ 0.274 µM); in experiment [9] (setting [19]), 0.03 µg/mL (≈ 0.0659 µM); in experiment [10] (setting [21]), 2 µg/mL (≈ 4.39 µM); in experiment [11] (setting [22]) it was 32 µg/mL (≈ 70.3 µM); in experiment [12] (Klebsiella, read-out: MIC), 0.008 µg/mL (≈ 0.0176 µM). For the same compound, the MIC was found to be 0.125 µg/mL (≈ 0.274 µM) in [13] (setting [23]), 2 µg/mL (≈ 4.39 µM) in [14] (setting [24]) and 0.015 µg/mL (≈ 0.0329 µM) in experiment [15] (setting [25]).
